In publication PMC7398146 (The Journal of General Physiology, 2020):

Tests used:
[1] = biological target: hKV7.2/3 (Homo sapiens, UniProt O43525+O43526); test: Two-electrode voltage clamp, hKV7.2/3 in Xenopus oocytes; assay type: cell-based; settings: for effect on maximal conductance GMAX (in words) / shift of V50 (in words): 10 µM and 100 µM
Procedure, shortened: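 hKV7.2 and hKV7.3 cRNA (2.5 ng each) were coinjected into Xenopus oocytes, held 2–4 d at 8°C or 16°C, and clamped with two electrodes at rt in HEPES saline, pH 7.4. Holding −80 mV; 2-s steps from −100 to +50 mV in 10-mV increments; tail −30 mV. Boltzmann G(V) fits per oocyte gave ΔV50 and GMAX change. A Hill fit across concentrations gave EC50. Current fold increase was taken per test voltage; mean ± SEM.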

[2] = biological target: hKV7.2_W236L/hKV7.3_W265L (Homo sapiens, UniProt O43525+O43526, A315T/W236L/W265L); test: Two-electrode voltage clamp, tryptophan mutant heteromer; assay type: cell-based; settings: 3 µM
Procedure, shortened: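 Human KV7 cRNA (2.5–50 ng per oocyte; mutants made by site-directed mutagenesis) was injected into Xenopus oocytes, which were kept 2–4 d at 8°C or 16°C. Two-electrode clamp was run at rt in 88 mM NaCl/1 mM KCl/15 mM HEPES saline, pH 7.4. Holding −80 mV; 2-s steps from −100 to +50 mV; tail −30 mV. Tail-current Boltzmann G(V) fits used a shared slope, giving per-oocyte ΔV50 and GMAX change; mean ± SEM.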

[3] = biological target: hKV7.1 (Homo sapiens, UniProt P51787); settings: ref Schenzer et al., 2005; cited from earlier work
[4] = 10 µM, analogues compared with ARA-S

Chain of hKV7.1 (P51787 whole entry): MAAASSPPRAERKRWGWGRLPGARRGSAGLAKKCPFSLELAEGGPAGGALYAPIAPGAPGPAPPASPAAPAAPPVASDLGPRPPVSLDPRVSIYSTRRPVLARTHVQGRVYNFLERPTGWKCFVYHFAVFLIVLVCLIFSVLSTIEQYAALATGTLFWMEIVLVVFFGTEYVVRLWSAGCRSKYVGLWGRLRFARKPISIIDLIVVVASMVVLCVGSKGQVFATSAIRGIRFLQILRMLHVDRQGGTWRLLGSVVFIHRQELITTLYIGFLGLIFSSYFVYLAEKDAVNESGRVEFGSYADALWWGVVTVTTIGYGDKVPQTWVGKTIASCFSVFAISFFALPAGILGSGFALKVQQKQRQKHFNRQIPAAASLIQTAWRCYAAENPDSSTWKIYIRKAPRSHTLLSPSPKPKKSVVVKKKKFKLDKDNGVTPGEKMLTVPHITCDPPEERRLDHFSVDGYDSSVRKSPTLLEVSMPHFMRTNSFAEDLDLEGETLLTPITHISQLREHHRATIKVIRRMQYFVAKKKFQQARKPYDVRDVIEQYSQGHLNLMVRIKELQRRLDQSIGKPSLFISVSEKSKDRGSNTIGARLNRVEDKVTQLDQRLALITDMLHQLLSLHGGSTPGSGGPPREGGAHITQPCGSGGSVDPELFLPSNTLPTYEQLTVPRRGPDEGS

For `CCCCC/C=C\C/C=C\C/C=C\C/C=C\CCCC(=O)OC(CO)CO` [2-AG, 2-arachidonoylglycerol], the “effect on maximal conductance GMAX (in words)” value [1] was “no effect” and the “shift of V50 (in words)” value [1] was “no effect”.

In the case of `CCCCC/C=C\C/C=C\C/C=C\C/C=C\CCCC(=O)N[C@H](CO)C(=O)O` (single isomer, unassigned) [D enantiomer of ARA-S, N-arachidonoyl-D-serine], the “effect on GMAX (in words)” value [1, 4] is reported as “comparable” and the “effect on V50 (in words)” value [1, 4] is reported as “comparable”.

In the case of `CCOC(=O)Nc1ccc(NCc2ccc(F)cc2)cc1N` [retigabine], the “current fold increase at −60 mV” value ([1]; 1 µM alone) is reported as “three- to fourfold”, the “increase in GMAX” value ([1]; 1 µM alone) is reported as “did not affect” and the “shift in V50 (ΔV50)” value ([1]; 1 µM alone) is reported as −8.1 ± 0.7 mV. For the same compound, the “ΔV50:MAX (maximal shift in V50)” value ([1]; from concentration-response curve) was −35 mV, the “sensitivity (shift in V50)” value [2] was “insensitive” and the “sensitivity of the channel” value [3] was “insensitive”.

In the case of `CCCCC/C=C\C/C=C\C/C=C\C/C=C\CCCC(=O)NCCO` [AEA, N-arachidonoylethanolamine], the “effect on maximal conductance GMAX (in words)” value [1] is reported as “no effect” and the “shift of V50 (in words)” value [1] is reported as “no effect”.
